# High-throughput results as filed in PubChem.
# Hits are enriched below; roughly 2.7% of the tested compounds scored in any of these assays.
# 14-3-3 Bad inh – disrupts binding of bovine 14-3-3 zeta to phospho-Bad peptide; inhibition, % at 21.7 µM; actives 0.71% (n = 220,000); TR-FRET 14-3-3zeta/Dy647-pBad peptide displacement, 1 h; AID 781;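 active = inhibition above about 70%, limit read from the data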;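 also: 0% = full 14-3-3 plus peptide FRET controls and 100% = background without 14-3-3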
# MDM2 E3 inh – blocks human Mdm2 ubiquitin ligase activity | signal enhancement, % at 5 µM | AID 1230 | Q00987 | actives 0.11% (n = 210,000) | cell-based MDM2 ubiquitination luciferase reporter, 2 h; 0 = plate control, 100 = twice control, blank-subtracted;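 active = signal enhancement of 30% or more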;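 also: luminescence tracks abundance of the self-degrading MDM2-luciferase fusion protein; higher signal means inhibition of MDM2 E3 ligase activity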
# Target sequence (Q00987 whole entry, looked up, the tested form may be a part): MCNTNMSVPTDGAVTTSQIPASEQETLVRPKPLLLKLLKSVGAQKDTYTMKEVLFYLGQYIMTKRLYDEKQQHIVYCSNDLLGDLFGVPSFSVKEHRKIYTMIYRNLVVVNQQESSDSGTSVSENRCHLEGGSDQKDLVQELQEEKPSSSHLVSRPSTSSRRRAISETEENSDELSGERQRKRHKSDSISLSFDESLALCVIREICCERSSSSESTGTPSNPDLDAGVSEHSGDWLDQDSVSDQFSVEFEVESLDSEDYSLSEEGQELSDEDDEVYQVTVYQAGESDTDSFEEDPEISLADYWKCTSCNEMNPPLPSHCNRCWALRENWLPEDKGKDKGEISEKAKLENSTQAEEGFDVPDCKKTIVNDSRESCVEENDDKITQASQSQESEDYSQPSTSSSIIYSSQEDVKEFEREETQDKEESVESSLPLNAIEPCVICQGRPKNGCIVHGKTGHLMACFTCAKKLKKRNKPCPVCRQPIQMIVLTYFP
#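 Material: stable MDM2–luciferase fusion reporter cells / Quantity: 2000 cells/well / Dosing: single 5 µM compound dose, 0.2% final DMSO / Buffer or medium: DMEM / Schedule: 4 h cell settling then 2 h compound exposure, 37 °C / Detection: luminescence with SteadyLite reagent, 15 min at room temperature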
# Wee1 stabilizer – inhibitors of human Wee1 degradation; AID 1321; reporter increase, % at 5 µM; HeLa Luc-Wee1K328M stability, luciferase luminescence; 100% = proteasome inhibitor MG132 effect; P30291; actives 1.2% (n = 220,000);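 active = activation above the mean of all tested compounds plus 3 SD, set per screening run, cut at about 8.8% in these data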;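 also: cells exposed to compound for 20 h before luminescence read; 0% = DMSO alone and 100% = MG132 at 30 µM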
# TbHK1 inh – T. brucei hexokinase 1 inhibition. recombinant TbHK1, G6PDH-coupled NADH A340. inhibition, % at 10 µM. actives 0.11% (n = 220,000);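 active = inhibition of 50% or more in the single-dose primary screen; inactive = inhibition below 50%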
# Hck-Nef inh – human Hck-Nef kinase inhibition. P08631. Recombinant Hck-YEEI plus Nef, Z-Lyte FRET kinase assay. inhibition, % at 20 µM. actives 0.68% (n = 220,000);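 active = Hck-Nef kinase inhibition above about 50%, limit read from the data; inactive = inhibition below that limit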;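 also: 0% = DMSO with Hck plus Nef and 100% = Hck alone without Nef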
# G6PDH ctr – Leuconostoc glucose-6-phosphate dehydrogenase inhibition, counter-screen | shares compounds with TbHK1 inh | purified G6PDH, NADH absorbance, 1 h | inhibition, % at 10 µM | actives 7% (n = 210) | AID 2516;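 active = at least 50% inhibition in the glucose-6-phosphate dehydrogenase coupled counterscreen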
# TbHK1 confirm – confirmation of Trypanosoma brucei hexokinase 1 inhibitors | shares compounds with TbHK1 inh | AID 2560 | recombinant TbHK1, G6PDH-coupled NADH A340 absorbance | actives 10% (n = 210) | inhibition, % at 10 µM;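 active = inhibition of at least 50% in both of the two screening runs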;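 also: 0% and 100% set by the maximum and minimum signal control wells on each plate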
# * marks the source's active call; other numbers are inactive results; . = not tested or not shown.
SMILES,14-3-3 Bad inh,MDM2 E3 inh,Wee1 stabilizer,TbHK1 inh,Hck-Nef inh,G6PDH ctr,TbHK1 confirm
COC(=O)C1=C(C)NC(=O)/C1=C\N(C)C,-12,-1,2,-4,21,.,.
COC(=O)C1(S(=O)(=O)c2ccc(C)cc2)CCOCC1,-8,-6,8,62*,7,-9,1
CCOC(=O)C1=C(C)C(c2ccc(OC)cc2OC)NC(=O)N1 (stereo not given),1,-16,0,0,1,.,.
CCn1c(CCC(=O)Nc2nc3c(s2)CCCC3)nc2cc(S(=O)(=O)N(C)C)ccc21,-1,-29,3,-21,11,.,.
O=C(N/N=C/c1cccc([N+](=O)[O-])c1)c1ccc(Br)cc1,69,-26,2,-3,24,.,.
Cc1nc2nc(-c3ccccc3)cc(=O)n2[nH]1,4,-20,5,55*,2,-3,1
COc1ccc(CNC2=CC(=O)CC(C)(C)C2)cc1,-5,-14,2,57*,5,-2,-3
COc1cccc(CNc2ncn[nH]2)c1OCc1ccc(F)cc1,-10,5,-1,-5,22,.,.
COCCn1c(N)c(C(=S)NC(=O)c2cccs2)c(=O)[nH]c1=O,7,-12,-1,-24,-15,.,.
O=C(Nc1ncc(Cc2ccc(SC(F)F)cc2)s1)c1ccc(OC(F)F)cc1,-13,-11,-1,-5,2,.,.
CCCCOc1ccc(C(=O)NNC(=S)NC(=O)CC)cc1,-14,-2,0,58*,4,-19,-9
O=c1nc2c(O)cccn2c2c1c(=O)[nH]c1ccccc12,2,-7,1,56*,-5,45,70*
O=C(Nc1ccc2c(c1)OCO2)C1CCCN(S(=O)(=O)c2cccs2)C1 (stereo not given),22,-17,1,55*,6,2,-5
O=C(CCSc1ccc(Cl)cc1)Nc1cccnc1,-9,-10,-3,-2,-2,.,.
COc1cccc(C2=NOC(C(=O)Nc3cc(OC)c(OC)c(OC)c3)C2)c1 (stereo not given),11,7,0,65*,4,-8,-2
O=P(Cc1ccccc1)(c1ccccc1)c1ccccc1,-6,-4,-3,4,2,.,.
O=C(C1CCCO1)N1CCN(c2ncccn2)CC1 (stereo not given),-6,-3,-2,56*,22,-9,-4
C=CCS/C(N)=N\N=C\c1c(O)ccc2ccccc12,-8,-5,3,-18,6,.,.
COc1cc(/C=C2\CC/C(=C\c3cc(OC)c(OC)c(OC)c3)C2=O)cc(OC)c1OC,17,4,4,-4,4,.,.
CCOC(=O)c1[nH]c2ccccc2c1NC(=S)Nc1ccccc1,-3,.,0,-10,25,.,.
COCCNC(=O)CN(Cc1ccc2c(c1)OCO2)C(=O)CCC(=O)Nc1nccs1,-2,4,1,53*,4,-13,-1
CCc1ccccc1NC(=O)CC1SCCNC1=O (stereo not given),-11,-3,-2,-2,17,.,.
Cn1c(SCc2ccc(C#N)cc2)nnc1-c1cccc(Cl)c1,1,-32,-2,55*,7,-12,20
COCC(C)N1CC(O)=C(c2nc(-c3ccc(Cl)cc3)cs2)C1=N (stereo not given),12,4,-1,-7,12,.,.
C/C(Cl)=C/Cn1c(=O)c2c(nc(Br)n2Cc2ccccc2)n(C)c1=O,-6,-11,0,58*,6,-5,4
SMILES,14-3-3 Bad inh,MDM2 E3 inh,Wee1 stabilizer,TbHK1 inh,Hck-Nef inh,G6PDH ctr,TbHK1 confirm
CC(=O)Nc1nc2ccccc2n1CCOc1ccccc1Cl,-9,18,-1,52*,5,0,-4
CC(C)Cn1c(N)c(C(=O)COC(=O)c2ccc(O)cc2)c(=O)n(C)c1=O,-16,-4,-4,-6,1,.,.
O=C(COC(=O)c1cc(=O)[nH]c2ccccc12)c1cccs1,13,-5,6,-14,18,.,.
O=C(Nc1ccc2c(c1)OCCO2)C1CCCN(S(=O)(=O)c2cccs2)C1 (stereo not given),8,2,0,58*,4,-1,-3
COc1ccc(NC(=S)Nc2cccc(S(=O)(=O)N3CCCCC3)c2)cc1,-19,-7,3,30,7,.,.
Cc1ccc(C)c(NC(=O)CSc2nc3nc(-c4cccs4)cc(C(F)(F)F)c3c(=O)[nH]2)c1,-12,.,0,-5,49,.,.
COc1ccc([C@H]2C(C#N)=C([S-])N[C@](C)(O)[C@@H]2[n+]2ccccc2)cc1,20,-5,-4,-16,15,.,.
Cc1cccc(C(=O)NC(=S)NNC(=O)c2ccc(Cl)cc2)c1,-3,-5,1,62*,0,-44,-39
Cc1ccc2[nH]cc(C(=O)NCc3cccs3)c(=O)c2c1,7,10,-2,0,8,.,.
Cc1ccc2c(c1)N(CC(=O)NC1CCCc3ccccc31)C(=O)CO2 (stereo not given),5,8,2,66*,3,1,-1
COc1ccc(C(=O)Nc2cc(Cl)ccc2C(=O)O)cc1,-2,-14,1,53*,-3,-20,65*
O=C(CSc1nnc(COc2ccccc2)o1)NCCc1ccccc1,14,-72,-2,73*,10,-9,-22
O=C(NNC(=S)Nc1ccc(F)cc1)C1[C@H]2CCCC[C@@H]12 (stereo not given in full),-7,-15,-3,7,11,.,.
Cc1ccc(Nc2cc(=O)oc3ccccc23)c(C)c1,-2,-13,2,55*,-1,8,4
O=C(CC1C(=O)NCCN1C(=S)Nc1ccccc1)Nc1ccc2c(c1)OCCO2 (stereo not given),-5,-3,0,3,3,.,.
COc1cc(-c2nnn(CC(=O)NC3CCS(=O)(=O)C3)n2)ccc1OCc1ccccc1 (stereo not given),-12,-30,4,66*,9,-38,1
O=C1OC(N2CCN(C(=O)C3CCCO3)CC2)c2ccccc21 (stereo not given),16,-18,-2,63*,5,-3,3
Cc1ccc(N2C(=O)CSC2c2cccnc2)cc1F (stereo not given),-4,-7,-1,55*,5,-2,2
O=C1CCC(C(=O)NCCCn2ccnc2)N1 (stereo not given),-5,-3,-1,58*,6,-1,2
COc1ccc(/C=N/NC(=O)C(Cc2c[nH]c3ccccc23)NC(=O)OCC(C)C)cc1[N+](=O)[O-] (stereo not given),4,-7,3,-5,-1,.,.
O=C(/C=C/c1ccc([N+](=O)[O-])cc1)NCc1ccccn1,2,1,-2,-16,3,.,.
Cc1ccccc1N=Nc1ccc(O)c2ncccc12,-5,17,0,64*,3,-4,-8
COc1ccc(S(=O)(=O)NNC(=O)C(=O)NNc2ccccn2)cc1,-13,-11,2,53*,8,-16,10
